# Assay results: publication PMC10203274 (Plant Communications, 2022)
# Where a chain is given by its changes, count along the chain named.
# Tests used:
# [1] = tested on: StUGT72AY2-chimera (Potato-Tobacco-Potato); test: UDP-Glo glycosyltransferase assay, chimeric mutant; format: biochemical, Solanum tuberosum; settings: Figure 5B and 5D
# In short: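 N-terminal GST-fusion enzyme expressed in E. coli BL21(DE3) pLysS (1 mM IPTG, 18°C overnight) and glutathione-eluted. Reaction: 2 μg protein, 100 μM UDP-glucose, and varied acceptor substrate (in DMSO) in 50 mM Tris-HCl pH 7.0, 30°C for 20 min. Stopped with HCl, neutralized with Trizma base, then UDP-Glo luminescence after 30 min dark. Michaelis–Menten or Hill fits from at least three repeats.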
# NbUGT72AY1-R91F = biological target: T1, NbUGT72AY1-R91F (Nicotiana benthamiana, UniProt A0A8K1ZRH3, R91F); test: UDP-Glo glycosyltransferase assay, kinetics of mutant; format: biochemical
# T1 sequence (A0A8K1ZRH3 1-477 R91F): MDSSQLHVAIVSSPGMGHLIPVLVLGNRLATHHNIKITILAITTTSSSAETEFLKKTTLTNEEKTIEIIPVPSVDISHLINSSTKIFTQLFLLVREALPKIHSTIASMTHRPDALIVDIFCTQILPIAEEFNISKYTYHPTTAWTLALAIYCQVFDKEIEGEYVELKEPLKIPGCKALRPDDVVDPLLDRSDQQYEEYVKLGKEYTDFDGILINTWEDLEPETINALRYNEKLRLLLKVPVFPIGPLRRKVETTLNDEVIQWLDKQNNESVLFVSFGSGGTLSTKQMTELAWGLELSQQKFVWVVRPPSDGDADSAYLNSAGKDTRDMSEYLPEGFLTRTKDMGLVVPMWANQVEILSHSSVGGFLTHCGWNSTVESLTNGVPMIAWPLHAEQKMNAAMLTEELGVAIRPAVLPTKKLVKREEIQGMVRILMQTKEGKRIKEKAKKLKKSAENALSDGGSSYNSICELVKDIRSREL
# NbUGT72AY1-R91M = biological target: T2, NbUGT72AY1-R91M (Nicotiana benthamiana, UniProt A0A8K1ZRH3, R91M); test: as above; format: biochemical
# T2 sequence (A0A8K1ZRH3 1-477 R91M): T1 sequence (A0A8K1ZRH3 1-477 R91F) with F91M
# NbUGT72AY1 = biological target: T3, NbUGT72AY1 (Nicotiana benthamiana, UniProt A0A8K1ZRH3); test: UDP-Glo glycosyltransferase assay, acceptor substrate kinetics; format: biochemical
# T3 sequence (A0A8K1ZRH3 1-477): T1 sequence (A0A8K1ZRH3 1-477 R91F) with F91R
# Alternaria alternata = settings: in vitro and in vivo; ref Sun et al., 2014; cited from earlier work
# NbUGT72AY1-R91A = biological target: T4, NbUGT72AY1-R91A (Nicotiana benthamiana, UniProt A0A8K1ZRH3, R91A); test: UDP-Glo glycosyltransferase assay, kinetics of mutant; format: biochemical
# T4 sequence (A0A8K1ZRH3 1-477 R91A): T1 sequence (A0A8K1ZRH3 1-477 R91F) with F91A
smiles,measurement,setting,value
COc1cc2ccc(=O)oc2cc1O [scopoletin],enzymatic activity of the chimeric mutant with the substrate,[1],inactive
same,Ki,NbUGT72AY1-R91F,0.9 ± 0.3 µM
same,Ki,NbUGT72AY1-R91M,27.3 ± 4.2 µM
same,Vi,"NbUGT72AY1-R91M; Fig S14b, mutant R91M, substrate scopoletin",13.1 ± 6.1 nmol/min/mg
same,Vi,"NbUGT72AY1; Fig S14b series, wild type R91, substrate scopoletin",4.4 ± 2.3 nmol/min/mg
same,Vmax,"NbUGT72AY1; Figure 5A series, wild type, substrate scopoletin",264.3 nmol/min/mg
same,Ki,"NbUGT72AY1; Ki, Fig S14b series, wild type R91, substrate scopoletin",10.7 ± 2.2 µM
same,Ki,"NbUGT72AY1; substrate inhibition (Ki), as stated in the abstract",4 µM
same,antifungal activity,Alternaria alternata,strong antifungal activity
same,Ki,NbUGT72AY1-R91A,3.3 ± 0.7 µM
